Activity and MIC data for 14 molecules are collected here from ChEMBL document CHEMBL1155137, “Extended-spectrum beta-lactamases of the CTX-M type now in Switzerland” (2007).

Converted amounts (≈) assume the structure as drawn.

The subject of assay [1] is Enterobacter. Put plainly: Antimicrobial activity against Enterobacter isolates producing extended-spectrum beta-lactamase assessed as percent resistant isolates by disk diffusion method. Background: A growth-free zone around the sample is the usual read-out of agar diffusion tests.
In assay [2] the test system is Enterobacter. Put plainly: Antimicrobial activity against Enterobacter isolates producing extended-spectrum beta-lactamase CTX-M-9 by agar dilution method. The assay is classed as functional. A digest of the protocol:
(§1)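 Enterobacterial clinical isolates on Mueller-Hinton agar. Agar dilution with an inoculum of 10⁴ CFU per spot gave MICs of selected β-lactams. β-lactams were tested alone or with a fixed level of clavulanic acid (4 μg/ml) or tazobactam (4 μg/ml).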
(In agar dilution, organisms are placed on agar that contains the substance at set levels.)

Assay [3] has as its system Enterobacter. Put plainly: Antimicrobial activity against Enterobacter isolates producing extended-spectrum beta-lactamase CTX-M-15 by agar dilution method. The assay is classed as functional. A digest of the protocol:
as §1

For assay [4], the system named is Enterobacter. Put plainly: Antimicrobial activity against Enterobacter isolates producing extended-spectrum beta-lactamase TEM-ES by agar dilution method. The assay is classed as functional. In a few lines: as §1
In assay [5] the test system is Enterobacter. Put plainly: Antimicrobial activity against Enterobacter isolates producing extended-spectrum beta-lactamase CTX-M-2 by agar dilution method. The assay is classed as functional. In a few lines: as §1
The test system of assay [6] is Enterobacter. Put plainly: Antimicrobial activity against Enterobacter isolates producing extended-spectrum beta-lactamase CTX-M-1 by agar dilution method. Type of assay: functional. In a few lines:
as §1

Assay [7] concerns Enterobacter. Put plainly: Antimicrobial activity against Enterobacter isolates producing extended-spectrum beta-lactamase SHV-ES by agar dilution method. The assay is classed as functional. In a few lines:
as §1

The subject of assay [8] is Enterobacter. Put plainly: Antimicrobial activity against Enterobacter isolates producing extended-spectrum beta-lactamase CTX-M-14 by agar dilution method. Type of assay: functional. In a few lines: as §1

As for `NCC[C@H](O)C(=O)N[C@@H]1C[C@H](N)[C@@H](O[C@H]2O[C@H](CN)[C@@H](O)[C@H](O)[C@H]2O)[C@H](O)[C@H]1O[C@H]1O[C@H](CO)[C@@H](O)[C@H](N)[C@H]1O` [AMIKACIN], in the assay with Enterobacter [1], the Activity is on record as 2%.

Turning to `C[C@@H](O)[C@H]1C(=O)N2C(C(=O)O)=C(S[C@@H]3CN[C@H](C(=O)Nc4cccc(C(=O)O)c4)C3)[C@H](C)[C@H]12` [ERTAPENEM], the MIC (in general, the lowest concentration that inhibits growth of the organism) with Enterobacter [2] turned out to be 0.06 µg/mL (≈ 0.126 µM); with Enterobacter [3] it was 0.003 µg/mL (≈ 0.00631 µM); in the assay with Enterobacter [4], 0.06 µg/mL (≈ 0.126 µM); in the assay with Enterobacter [5], 0.06 µg/mL (≈ 0.126 µM); with Enterobacter [6], 0.12 µg/mL (≈ 0.252 µM); in the assay with Enterobacter [7], 0.06 µg/mL (≈ 0.126 µM). The minimum inhibitory concentration (MIC) against Enterobacter [8] came to 0.003 µg/mL (≈ 0.00631 µM).

For `CC1(C)S[C@@H]2[C@H](NC(=O)[C@H](C(=O)O)c3ccsc3)C(=O)N2[C@H]1C(=O)O` [TICARCILLIN], the MIC with Enterobacter [2], against Enterobacter [3], against Enterobacter [4], against Enterobacter [5], against Enterobacter [6] and against Enterobacter [7] was above 256 µg/mL throughout. Besides, in the assay with Enterobacter [8], the MIC was above 256 µg/mL.

As to `O=C(O)c1cn(C2CC2)c2cc(N3CCNCC3)c(F)cc2c1=O` [CIPROFLOXACIN], the Activity in the assay with Enterobacter [1] is given as 50%.

On to `CO/N=C(\C(=O)N[C@@H]1C(=O)N2C(C(=O)[O-])=C(C[N+]3(C)CCCC3)CS[C@H]12)c1csc(N)n1` [CEFEPIME], for which the MIC was found to be 2 µg/mL (≈ 4.16 µM) in the assay on Enterobacter [2]; 8 µg/mL (≈ 16.6 µM) against Enterobacter [3]; 0.25 µg/mL (≈ 0.52 µM) in the assay with Enterobacter [4]; 16 µg/mL (≈ 33.3 µM) against Enterobacter [5]; 32 µg/mL (≈ 66.6 µM) with Enterobacter [6]; 0.25 µg/mL (≈ 0.52 µM) in the assay with Enterobacter [7]. Besides, in the assay with Enterobacter [8], the MIC stood at 2 µg/mL (≈ 4.16 µM).

In the case of `CCN1CCN(C(=O)N[C@@H](C(=O)N[C@@H]2C(=O)N3[C@@H]2SC(C)(C)[C@@H]3C(=O)O)c2ccccc2)C(=O)C1=O` [PIPERACILLIN], the MIC is 64 µg/mL (≈ 124 µM) against Enterobacter [2]; 128 µg/mL (≈ 247 µM) with Enterobacter [3]; 32 µg/mL (≈ 61.8 µM) with Enterobacter [4]; 128 µg/mL (≈ 247 µM) against Enterobacter [5]; above 256 µg/mL against Enterobacter [6]; 32 µg/mL (≈ 61.8 µM) against Enterobacter [7]. The molecule also showed an MIC in the assay on Enterobacter [8] of 32 µg/mL (≈ 61.8 µM).

As for `C[C@H]1[C@H](NC(=O)/C(=N\OC(C)(C)C(=O)O)c2csc(N)n2)C(=O)N1S(=O)(=O)O` [AZTREONAM], the MIC came out at 2 µg/mL (≈ 4.59 µM) in the assay on Enterobacter [2]; 2 µg/mL (≈ 4.59 µM) against Enterobacter [3]; 2 µg/mL (≈ 4.59 µM) against Enterobacter [4]; 16 µg/mL (≈ 36.7 µM) in the assay with Enterobacter [5]; 64 µg/mL (≈ 147 µM) in the assay with Enterobacter [6]; 2 µg/mL (≈ 4.59 µM) in the assay with Enterobacter [7]. Further, in the assay with Enterobacter [8], the MIC stood at 2 µg/mL (≈ 4.59 µM).

On to `CC1(C)S[C@@H]2[C@H](NC(=O)[C@H](N)c3ccc(O)cc3)C(=O)N2[C@H]1C(=O)O` [AMOXICILLIN], for which the MIC against Enterobacter [2], against Enterobacter [3], with Enterobacter [4], against Enterobacter [5], with Enterobacter [6] and in the assay with Enterobacter [7] was above 256 µg/mL each time. Besides, the MIC with Enterobacter [8] was above 256 µg/mL.

As to `C[C@@H](O)[C@H]1C(=O)N2C(C(=O)O)=C(SCCNC=N)C[C@H]12` [IMIPENEM ANHYDROUS], the MIC against Enterobacter [2], against Enterobacter [3], in the assay with Enterobacter [4], against Enterobacter [5], in the assay on Enterobacter [6] and in the assay with Enterobacter [7] was 0.25 µg/mL (≈ 0.835 µM) throughout. The MIC against Enterobacter [8] was found to be 0.25 µg/mL (≈ 0.835 µM).

With `O=C(N[C@H](CO)[C@H](O)c1ccc([N+](=O)[O-])cc1)C(Cl)Cl` [CHLORAMPHENICOL], the Activity in the assay with Enterobacter [1] came to 30%.

With `CO[C@@]1(NC(=O)Cc2cccs2)C(=O)N2C(C(=O)O)=C(COC(N)=O)CS[C@@H]21` [CEFOXITIN], the minimal inhibitory concentration (MIC) in the assay with Enterobacter [2] was found to be 8 µg/mL (≈ 18.7 µM); in the assay with Enterobacter [3], 4 µg/mL (≈ 9.36 µM); against Enterobacter [4], 4 µg/mL (≈ 9.36 µM); with Enterobacter [5], 4 µg/mL (≈ 9.36 µM); with Enterobacter [6], 8 µg/mL (≈ 18.7 µM); in the assay with Enterobacter [7] it was 4 µg/mL (≈ 9.36 µM). In the assay on Enterobacter [8], this molecule displayed a minimum inhibitory concentration (MIC) of 4 µg/mL (≈ 9.36 µM).

Regarding `CC(=O)OCC1=C(C(=O)O)N2C(=O)[C@@H](NC(=O)Cc3cccs3)[C@H]2SC1` [CEPHALOTHIN], the MIC against Enterobacter [2], against Enterobacter [3], against Enterobacter [4], against Enterobacter [5], against Enterobacter [6] and in the assay on Enterobacter [7] was above 256 µg/mL each time. In the assay with Enterobacter [8], this molecule registered an MIC above 256 µg/mL.

For `CC(C)(O/N=C(\C(=O)N[C@@H]1C(=O)N2C(C(=O)[O-])=C(C[n+]3ccccc3)CS[C@H]12)c1csc(N)n1)C(=O)O` [CEFTAZIDIME], the MIC in the assay on Enterobacter [2] was found to be 1 µg/mL (≈ 1.83 µM); in the assay on Enterobacter [3] it was 1 µg/mL (≈ 1.83 µM); in the assay on Enterobacter [4], 4 µg/mL (≈ 7.32 µM); in the assay with Enterobacter [5], 1 µg/mL (≈ 1.83 µM); against Enterobacter [6], 4 µg/mL (≈ 7.32 µM); in the assay with Enterobacter [7], 0.25 µg/mL (≈ 0.457 µM). In the assay on Enterobacter [8], this molecule yielded an MIC of 0.5 µg/mL (≈ 0.915 µM).

As for `CO/N=C(\C(=O)N[C@@H]1C(=O)N2C(C(=O)O)=C(COC(C)=O)CS[C@H]12)c1csc(N)n1` [CEFOTAXIME], the MIC in the assay with Enterobacter [2] was 32 µg/mL (≈ 70.3 µM); with Enterobacter [3], 128 µg/mL (≈ 281 µM); against Enterobacter [4], 0.12 µg/mL (≈ 0.263 µM); against Enterobacter [5], 128 µg/mL (≈ 281 µM); with Enterobacter [6], above 256 µg/mL; in the assay with Enterobacter [7], 2 µg/mL (≈ 4.39 µM). Also, in the assay with Enterobacter [8], the MIC was determined as 32 µg/mL (≈ 70.3 µM).
